The values below come from article PMC4521672 (OncoTargets and therapy, 2015).

For orientation: pIC50 means the negative decadic logarithm of the IC50, by convention in mol/L.

In one test the target is GSTP1 (GST-π) (Homo sapiens, UniProt P09211). Briefly: GST activity assay. The class given is biochemical. The following applies: read-out: IC50 for inhibition of formation of the CDNB-GSH conjugate in the presence of GST-π; GSTP1 5 μg/mL, pH 6.8, absorption at 355 nm.
The target of a further test is T1, GSTA1 (GST-α) (Homo sapiens, UniProt P08263).
T1 sequence (P08263 1-222): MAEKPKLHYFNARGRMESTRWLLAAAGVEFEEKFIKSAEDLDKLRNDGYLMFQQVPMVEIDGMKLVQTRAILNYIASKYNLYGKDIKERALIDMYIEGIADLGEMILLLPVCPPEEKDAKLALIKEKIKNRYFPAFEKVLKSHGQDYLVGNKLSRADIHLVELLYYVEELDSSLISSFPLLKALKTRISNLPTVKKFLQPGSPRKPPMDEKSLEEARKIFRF
The test is described as follows: GST activity assay. The class given is biochemical. The following applies: read-out: IC50 for inhibition of formation of the CDNB-GSH conjugate in the presence of GST-α; GSTA1 5 μg/mL, pH 6.8, absorption at 355 nm. The gist of the method: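 Recombinant human GSTA1 at 5 μg/mL in 0.1 M sodium phosphate, pH 6.8. GSH and CDNB were added from 2.5 mM and 7.5 mM stocks. Test compound was made as a 10 mM ethanol stock, then serially diluted to 10^-2–100 μM to compete with CDNB for conjugation to GSH. After 1–5 min, absorbance read at 355 nm, minus non-enzymatic conjugation. Triplicate runs; IC50 taken from dose–response curves.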

The test system of the next test is C6 glioma tumor. The test is described as follows: In vivo PET imaging of C6 glioma-bearing rat. More on the design: species or system Sprague–Dawley rats. The following applies: dynamic PET 0-60 minutes post-injection, intravenous. The gist of the method: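 Male Sprague–Dawley rats (8 weeks) stereotactically inoculated in the right hemisphere with 1.0×10^5 C6 cells. Tumours grew 2 weeks to 3–5 mm, with loci confirmed by MRI. Rats were anaesthetised with isoflurane in 200 mL/min oxygen and fitted with venous and arterial catheters. Imaged on a microPET R4 scanner; one tumour-bearing and one healthy rat were scanned.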

Structures are written as SMILES. pIC50: −log10 of the molar value.

With `C=C(CC)C(=O)c1ccc(OCC(=O)NCCCCF)c(Cl)c1Cl` [FBuEA, fluorobutyl ethacrynic amide], the pIC50 at GSTP1 (GST-π) was 5.22; at GSTA1 (GST-α), 4.76.

`Cc1cn([C@H]2C[C@H]([18F])[C@@H](CO)O2)c(=O)[nH]c1=O` [[^18F]FLT, 3′-deoxy-3′-[^18F] fluorothymidine]: in the test on C6 glioma tumor, the “Accumulation in C6 glioma tumor loci (PET)” value is “tumor sites were targeted”.
